According to ChEMBL document CHEMBL1649062, “Integration of lead optimization with crystallography for a membrane-bound ion channel target: discovery of a new class of AMPA receptor positive allosteric modulators” (J Med Chem, 2011):
The source made the active and inactive calls. No cut-off for these calls is given here.

Tests used:
[1] = Distribution coefficient, log D of the compound; assay type: physicochemical; settings: octanol/water
[2] = AUC ( 0 to t) in rat at 3 mg/kg, po; assay type: ADME, organism-based, Plasma; set-up: dose 3 mg/kg, route oral; settings: plasma
[3] = test system: Brain; test: Brain tissue binding in rat at 3 mg/kg, po; assay type: ADME, organism-based; set-up: dose 3 mg/kg, route oral; settings: in vivo
[4] = Apparent permeability of the compound; assay type: ADME; settings: not told
Method in brief: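 Artificial membrane permeability: donor holds 10 mM sample in pH 7.05 phosphate buffer with 0.5% hydroxypropylcyclodextrin. Membrane is 1.8% phosphatidylcholine and 1% cholesterol in decane. Donor and acceptor concentrations measured by LCMS after 3 h at room temperature; permeability expressed in nm/s.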

[5] = Clearance in Sprague-Dawley rat at 2.5 mg/kg, iv and 3 mg/kg, po; assay type: ADME, organism-based; settings: in vivo
Method in brief: (§1)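 Male animals, n = 3 per species, given single iv and oral doses. Values are mean and range. Blood clearance is also expressed as % of liver blood flow, taken as (mL/min)/kg: rat 85, dog 31, minipig 30, cynomolgus monkey 44.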

[6] = Clearance in Gottingen minipig at 0.5 mg/kg, iv and 1 mg/kg, po; assay type: ADME, organism-based, Sus scrofa; settings: pig, in vivo; method in brief: as §1
[7] = Volume of distribution at steady state in Sprague-Dawley rat at 2.5 mg/kg, iv and 3 mg/kg, po; assay type: ADME, organism-based; settings: in vivo, read-out: Vdss
Method in brief: (§2)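 Male animals, n = 3 per species, given single iv and oral doses: Sprague-Dawley rat 2.5 iv / 3 po mg/kg; beagle dog 0.25 / 0.5; Göttingen minipig 0.5 / 1; cynomolgus monkey 0.25 / 1. Blood sampled; Vss from iv; bioavailability and Vss as mean [range]; Tmax as median [range].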

[8] = Volume of distribution at steady state in cynomolgus monkey at 0.25 mg/kg, iv and 1 mg/kg, po; assay type: ADME, organism-based, Macaca fascicularis; settings: in vivo, read-out: Vdss; method in brief: as §2
[9] = Half life in Sprague-Dawley rat at 2.5 mg/kg, iv; assay type: ADME, organism-based; set-up: dose 2.5 mg/kg, route intravenous; settings: in vivo; method in brief: as §1
[10] = Half life in Swiss Beagle dog at 0.25 mg/kg, iv; assay type: ADME, organism-based, Canis lupus familiaris; set-up: dose 0.25 mg/kg, route intravenous; settings: in vivo; method in brief: as §1
[11] = Half life in cynomolgus monkey at 0.25 mg/kg, iv; assay type: ADME, organism-based, Macaca fascicularis; set-up: dose 0.25 mg/kg, route intravenous; settings: in vivo; method in brief: as §1
[12] = Oral bioavailability in Gottingen minipig at 1 mg/kg; assay type: ADME, organism-based, Sus scrofa; settings: pig, in vivo; method in brief: as §2
[13] = Oral bioavailability in cynomolgus monkey at 1 mg/kg; assay type: ADME, organism-based, Macaca fascicularis; settings: in vivo; method in brief: as §2
[14] = Cmax in Sprague-Dawley rat at 3 mg/kg, po; assay type: ADME, organism-based; set-up: dose 3 mg/kg, route oral; settings: in vivo
[15] = Cmax in Swiss Beagle dog at 0.5 mg/kg, po; assay type: ADME, organism-based, Canis lupus familiaris; set-up: dose 0.5 mg/kg, route oral; settings: in vivo
[16] = Cmax in Gottingen minipig at 1 mg/kg, po; assay type: ADME, organism-based, Sus scrofa; set-up: dose 1 mg/kg, route oral; settings: pig, in vivo
[17] = Cmax in cynomolgus monkey at 1 mg/kg, po; assay type: ADME, organism-based, Macaca fascicularis; set-up: dose 1 mg/kg, route oral; settings: in vivo
[18] = Tmax in Gottingen minipig at 1 mg/kg, po; assay type: ADME, organism-based, Sus scrofa; set-up: dose 1 mg/kg, route oral; settings: pig, in vivo; method in brief: as §2
[19] = Half life in Sprague-Dawley rat at 3 mg/kg, po; assay type: ADME, organism-based; set-up: dose 3 mg/kg, route oral; settings: in vivo
[20] = Half life in Swiss Beagle dog at 0.5 mg/kg, po; assay type: ADME, organism-based, Canis lupus familiaris; set-up: dose 0.5 mg/kg, route oral; settings: in vivo
[21] = Half life in Gottingen minipig at 1 mg/kg, po; assay type: ADME, organism-based, Sus scrofa; set-up: dose 1 mg/kg, route oral; settings: pig, in vivo
[22] = Intrinsic clearance in cryopreserved dog hepatocytes assessed per gram of tissue; assay type: ADME, cell-based, Canis lupus familiaris, Liver, Hepatocyte
Method in brief: (§3)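 Cryopreserved hepatocytes at 70 000 cells/mL; intrinsic clearance expressed per gram of liver; single determination (human also n = 3).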

[23] = Intrinsic clearance in cryopreserved minipig hepatocytes assessed per gram of tissue; assay type: ADME, cell-based, Sus scrofa, Liver, Hepatocyte; settings: pig; method in brief: as §3
[24] = target: Voltage-gated inwardly rectifying potassium channel KCNH2 (Homo sapiens, UniProt Q12809); test: Inhibition of human ERG at 10 uM
Method in brief: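 hERG tail current recorded from stably transfected cells, compound at a nominal 10 μM (stated as 3.6 μg/mL).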

[25] = target: T1, Glutamate receptor 2 (Homo sapiens, UniProt P42262); test: Allosteric modulation of human recombinant GluA2 receptor flip isoform expressed in HEK293 cells assessed as potentiation of glutamate-induced calcium influx by Fluo-4/FLIPR method relative to cyclothiazide; assay type: cell-based
Method in brief: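 Stable GluA2 flip (unedited) cells seeded to confluence 2-3 days before assay; washed in HEPES buffer (145 NaCl, 5 KCl, 2 CaCl2, 1 MgCl2, 5.5 glucose, pH 7.3), loaded with 2 μM Fluo4-AM 60 min at room temperature. FLIPR dual addition: compound 5 min before 100 μM glutamate; fluorescence rise expressed against maximal cyclothiazide response, fitted pEC50 and Asym max; n ≥ 3.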

[26] = target: Glutamate receptor 2 (Rattus norvegicus) (UniProt P19491); test: Allosteric modulation of GluA2 receptor flip isoform in rat hippocampal neuron at 10 nM by whole cell patch-clamp electrophysiology; settings: Hippocampus
Method in brief: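 Rat cultured hippocampal neurons; 30 μM AMPA applied for 2 s, with compound co-applied at 10 nM or 10 μM. Read-out is the increase in charge transfer, taken as the area under the current curve.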

[27] = target: T1, Glutamate receptor 2; test: Allosteric modulation of human recombinant GluA2 receptor flip isoform expressed in HEK293 cells at 10 uM by whole cell patch-clamp electrophysiology; assay type: cell-based
Method in brief: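 Perforated-patch (amphotericin B) voltage clamp of HEK293 cells stably expressing human GluA2 flip (unedited) homotetramers, held at -60 mV. Extracellular solution in mM: 140 NaCl, 2 KCl, 1 MgCl2, 2 CaCl2, 12 HEPES, 10 D-glucose, pH 7.35. Currents evoked by 1 mM glutamate; compound at 100 nM or 10 μM. Read-out is percent increase in charge transfer (area under curve).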

[28] = test system: Brain; test: Drug level in Lister Hooded rat assessed per gram of tissue at 0.3 mg/kg, ip; assay type: ADME, organism-based; set-up: dose 0.3 mg/kg, route intraperitoneal; settings: in vivo
Method in brief: (§4)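 Male Lister Hooded rats (n = 9-12/group) tested for reversal of a 24 h delay-induced deficit in novel object recognition. Significant doses flagged. Brain concentrations measured in the study animals at the end of the test.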

[29] = test system: Brain; test: Drug level in Lister Hooded rat assessed per gram of tissue at 3 mg/kg, ip; assay type: ADME, organism-based; set-up: dose 3 mg/kg, route intraperitoneal; settings: in vivo; method in brief: as §4
[30] = in vivo; settings: Sprague-Dawley, rat, po, 3 mg/kg
[31] = test system: Rattus norvegicus; test: Cognitive enhancing effect in Lister Hooded rat assessed as reversal of 24 hrs delay-induced cognitive deficit at 1 mg/kg, ip by novel object recognition test
[32] = test system: Rattus norvegicus; test: Cognitive enhancing effect in Lister Hooded rat assessed as reversal of 24 hrs delay-induced cognitive deficit at 0.1 mg/kg, ip by novel object recognition test
[33] = test system: Rattus norvegicus; test: Cognitive enhancing effect in Lister Hooded rat assessed as reversal of 24 hrs delay-induced cognitive deficit at 0.3 mg/kg, ip by novel object recognition test

T1 sequence (P42262 whole entry, canonical isoform): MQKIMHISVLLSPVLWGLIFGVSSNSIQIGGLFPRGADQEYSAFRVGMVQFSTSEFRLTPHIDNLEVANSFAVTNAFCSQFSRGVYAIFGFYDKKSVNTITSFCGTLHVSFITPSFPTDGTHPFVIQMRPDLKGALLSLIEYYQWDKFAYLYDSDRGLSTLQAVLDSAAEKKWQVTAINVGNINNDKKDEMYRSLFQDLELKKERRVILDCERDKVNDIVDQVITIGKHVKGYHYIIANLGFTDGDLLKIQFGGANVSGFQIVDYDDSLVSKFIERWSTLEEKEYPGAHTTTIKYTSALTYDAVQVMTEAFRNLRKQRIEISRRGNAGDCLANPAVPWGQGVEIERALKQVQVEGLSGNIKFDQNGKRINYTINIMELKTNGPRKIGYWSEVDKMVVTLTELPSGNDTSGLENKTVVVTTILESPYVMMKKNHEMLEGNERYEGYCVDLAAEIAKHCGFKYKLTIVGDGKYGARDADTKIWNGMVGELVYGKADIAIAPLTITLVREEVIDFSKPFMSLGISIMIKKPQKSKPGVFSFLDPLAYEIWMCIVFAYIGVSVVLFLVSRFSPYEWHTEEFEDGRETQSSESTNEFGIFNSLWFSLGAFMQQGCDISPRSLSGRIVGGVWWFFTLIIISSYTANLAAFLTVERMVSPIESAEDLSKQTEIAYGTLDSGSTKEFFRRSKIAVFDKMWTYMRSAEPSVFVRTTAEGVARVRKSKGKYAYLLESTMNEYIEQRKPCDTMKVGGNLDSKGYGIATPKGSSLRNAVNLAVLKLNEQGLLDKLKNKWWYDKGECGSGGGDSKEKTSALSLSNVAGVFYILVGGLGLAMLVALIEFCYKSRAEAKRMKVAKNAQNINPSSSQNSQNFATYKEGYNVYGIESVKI
Chain of Glutamate receptor 2 (Rattus norvegicus) (P19491 whole entry, canonical isoform): as the sequence (P42262 whole entry, canonical isoform) above, with M191T, T291A, R764G, A852P counted along it
Chain of Voltage-gated inwardly rectifying potassium channel KCNH2 (Q12809 whole entry): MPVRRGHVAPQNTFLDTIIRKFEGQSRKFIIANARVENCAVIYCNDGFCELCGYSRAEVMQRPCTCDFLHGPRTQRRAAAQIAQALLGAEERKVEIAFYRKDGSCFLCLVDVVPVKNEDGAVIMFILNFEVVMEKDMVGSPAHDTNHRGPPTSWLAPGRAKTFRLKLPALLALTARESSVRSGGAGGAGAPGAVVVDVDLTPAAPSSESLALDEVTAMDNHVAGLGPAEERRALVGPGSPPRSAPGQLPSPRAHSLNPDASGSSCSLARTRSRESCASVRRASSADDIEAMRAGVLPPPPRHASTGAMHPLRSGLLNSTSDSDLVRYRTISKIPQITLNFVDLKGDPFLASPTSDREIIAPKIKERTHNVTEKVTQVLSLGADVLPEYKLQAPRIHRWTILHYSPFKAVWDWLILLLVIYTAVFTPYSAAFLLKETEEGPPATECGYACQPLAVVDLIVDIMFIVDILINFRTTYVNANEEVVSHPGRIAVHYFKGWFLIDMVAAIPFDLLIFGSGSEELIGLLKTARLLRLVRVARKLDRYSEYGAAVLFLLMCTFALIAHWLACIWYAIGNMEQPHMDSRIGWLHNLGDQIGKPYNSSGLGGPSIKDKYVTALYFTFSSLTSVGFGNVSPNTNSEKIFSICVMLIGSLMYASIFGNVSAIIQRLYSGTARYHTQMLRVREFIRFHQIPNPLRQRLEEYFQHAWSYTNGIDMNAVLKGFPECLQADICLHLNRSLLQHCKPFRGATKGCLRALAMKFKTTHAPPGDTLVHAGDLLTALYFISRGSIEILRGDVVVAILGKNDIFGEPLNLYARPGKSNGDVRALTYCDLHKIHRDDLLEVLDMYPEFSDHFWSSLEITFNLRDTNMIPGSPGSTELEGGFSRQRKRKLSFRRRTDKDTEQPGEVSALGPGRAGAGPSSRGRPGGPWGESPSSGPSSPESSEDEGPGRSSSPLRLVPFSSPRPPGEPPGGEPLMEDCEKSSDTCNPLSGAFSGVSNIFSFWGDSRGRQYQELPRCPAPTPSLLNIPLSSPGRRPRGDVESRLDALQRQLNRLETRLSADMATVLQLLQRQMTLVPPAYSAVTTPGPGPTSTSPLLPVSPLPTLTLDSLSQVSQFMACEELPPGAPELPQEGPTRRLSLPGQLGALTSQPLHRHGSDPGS

- logD [1]: 3
- AUC(0-t) [2]: 472 ng·h/mL
- Brain tissue binding (% bound) [3]: 99.4%
- Papp [4]: 41.5 ×10⁻⁶ cm/s
- clearance [5]: 40 mL/min/kg
- clearance [6]: 23 mL/min/kg
- Vd [7]: 4.8 L/kg
- Vd [8]: 1.6 L/kg
- half-life [9]: 1.4 h
- half-life [10]: 1.3 h
- half-life [11]: 0.5 h
- bioavailability [12]: 13%
- bioavailability [13]: 2%
- Cmax [14]: 245 ng/mL
- Cmax [15]: 14 ng/mL
- Cmax [16]: 29 ng/mL
- Cmax [17]: 5 ng/mL
- Tmax [18]: 0.5 h
- half-life [19]: 2.3 h
- half-life [20]: 0.9 h
- half-life [21]: 4.5 h
- CL [22]: 2.6 mL/min/g
- CL [23]: 7 mL/min/g
- Activity [25]: 123%
- Activity [26]: 37%
- Activity [27]: 600%
- Drug uptake [28]: 19 ng/g
- Drug uptake [29]: 542 ng/g
- bioavailability [30]: 54%
Compound: O=C(c1ccc(-n2nc(C(F)(F)F)c3c2CCCC3)cc1)N1CCCC1
- inhibition (INH) [24]: Not Active
- Activity [31]: Active
- Activity [32]: Active
- Activity [33]: Active
